Measurements: ChEMBL document CHEMBL3124809, “Back pocket flexibility provides group II p21-activated kinase (PAK) selectivity for type I 1/2 kinase inhibitors” (J Med Chem, 2014)
Converted amounts (≈) assume the structure as drawn. Blank lines part the entries; values can stand above or below the compound they belong to. The source made the active and inactive calls. The rule behind the calls is not given here.

Columns and labels:
[1] = biological target: T1, Tyrosine-protein kinase JAK3 (Homo sapiens) (UniProt P52333); assay: Inhibition of JAK3 (unknown origin) at 10 uM
T1 sequence (whole entry): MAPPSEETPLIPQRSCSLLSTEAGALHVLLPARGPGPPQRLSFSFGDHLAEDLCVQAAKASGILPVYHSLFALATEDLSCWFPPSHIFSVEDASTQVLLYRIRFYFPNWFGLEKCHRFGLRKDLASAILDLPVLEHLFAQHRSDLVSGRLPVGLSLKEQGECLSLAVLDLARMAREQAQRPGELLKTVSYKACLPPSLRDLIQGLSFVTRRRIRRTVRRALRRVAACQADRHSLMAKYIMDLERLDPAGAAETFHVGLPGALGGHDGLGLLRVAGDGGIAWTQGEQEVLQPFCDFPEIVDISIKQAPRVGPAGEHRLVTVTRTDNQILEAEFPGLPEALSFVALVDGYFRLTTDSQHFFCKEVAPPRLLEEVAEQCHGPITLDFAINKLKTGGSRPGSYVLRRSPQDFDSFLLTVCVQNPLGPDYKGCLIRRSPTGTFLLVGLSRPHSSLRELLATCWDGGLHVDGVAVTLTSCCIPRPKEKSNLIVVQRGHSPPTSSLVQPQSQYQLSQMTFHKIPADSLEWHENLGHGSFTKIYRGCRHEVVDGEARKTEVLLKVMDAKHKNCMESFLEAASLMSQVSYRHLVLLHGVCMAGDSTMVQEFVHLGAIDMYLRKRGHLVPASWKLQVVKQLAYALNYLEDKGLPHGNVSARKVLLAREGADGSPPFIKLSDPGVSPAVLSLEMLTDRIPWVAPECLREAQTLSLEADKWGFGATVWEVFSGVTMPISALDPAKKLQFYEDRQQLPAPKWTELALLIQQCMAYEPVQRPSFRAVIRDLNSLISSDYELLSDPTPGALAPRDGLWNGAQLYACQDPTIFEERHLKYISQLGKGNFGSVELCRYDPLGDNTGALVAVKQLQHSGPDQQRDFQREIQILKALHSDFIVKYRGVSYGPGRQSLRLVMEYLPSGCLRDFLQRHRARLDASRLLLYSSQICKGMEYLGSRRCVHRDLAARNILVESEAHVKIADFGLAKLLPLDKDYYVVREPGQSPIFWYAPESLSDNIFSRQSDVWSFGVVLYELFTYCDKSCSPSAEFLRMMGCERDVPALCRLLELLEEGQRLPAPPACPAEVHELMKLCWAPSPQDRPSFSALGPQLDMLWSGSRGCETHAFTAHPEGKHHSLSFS

[2] = biological target: Serine/threonine-protein kinase PAK 1 (Homo sapiens, UniProt Q13153); assay: Binding affinity to N-terminal GST-His-tagged recombinant human PAK1 kinase domain expressed in Escherichia coli BL21 using KKRNRRLSVA as sustrate preincubated for 10 mins followed by ATP addition measured after 60 mins by FRET-based Z'Lyte assay
[3] = biological target: T2, Serine/threonine-protein kinase PAK 4 (Homo sapiens, UniProt O96013); assay: Binding affinity to N-terminal GST-tagged recombinant human PAK4 kinase domain expressed in Escherichia coli using KKRNRRLSVA as substrate preincubated for 10 mins followed by ATP addition measured after 60 mins by FRET-based Z'Lyte assay
Target sequence in this assay (O96013 whole entry, the tested form may be a part): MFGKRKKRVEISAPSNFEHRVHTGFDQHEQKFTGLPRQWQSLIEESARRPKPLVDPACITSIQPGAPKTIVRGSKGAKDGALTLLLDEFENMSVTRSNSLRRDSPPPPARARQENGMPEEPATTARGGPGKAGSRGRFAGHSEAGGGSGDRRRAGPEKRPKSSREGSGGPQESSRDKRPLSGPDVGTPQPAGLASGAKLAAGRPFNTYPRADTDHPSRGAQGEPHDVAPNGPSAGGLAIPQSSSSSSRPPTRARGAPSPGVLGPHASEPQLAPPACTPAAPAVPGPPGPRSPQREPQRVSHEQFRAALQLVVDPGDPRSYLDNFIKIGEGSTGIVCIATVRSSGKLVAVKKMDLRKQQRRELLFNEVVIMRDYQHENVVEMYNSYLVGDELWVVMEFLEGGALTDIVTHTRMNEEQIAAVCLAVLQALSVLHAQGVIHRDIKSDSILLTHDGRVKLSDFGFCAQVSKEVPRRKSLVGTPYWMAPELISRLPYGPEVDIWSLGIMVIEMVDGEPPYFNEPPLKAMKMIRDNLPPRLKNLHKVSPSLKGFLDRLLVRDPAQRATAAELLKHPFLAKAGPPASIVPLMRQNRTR

[4] = biological target: T2, Serine/threonine-protein kinase PAK 4; conditions: 10 uM
Target sequence in this assay (O96013 whole entry, looked up, the tested form may be a part): as the sequence (O96013 whole entry, the tested form may be a part) above

[5] = biological target: Mitogen-activated protein kinase kinase kinase kinase 5 (Homo sapiens) (UniProt Q9Y4K4); assay: Inhibition of KHS1 (unknown origin) at 10 uM
[6] = biological target: Misshapen-like kinase 1 (Homo sapiens) (UniProt Q8N4C8); assay: Inhibition of MINK1 (unknown origin) at 10 uM
[7] = biological target: Mitogen-activated protein kinase kinase kinase 14 (Homo sapiens) (UniProt Q99558); assay: Inhibition of NIK (unknown origin) at 10 uM
[8] = biological target: Mitogen-activated protein kinase kinase kinase kinase 4 (Homo sapiens) (UniProt O95819); assay: Inhibition of MAP4K4 (unknown origin) at 10 uM
[9] = biological target: Mitogen-activated protein kinase kinase kinase 14 (Homo sapiens) (UniProt Q99558); assay: Inhibition of NIK (unknown origin) at 1 uM
[10] = biological target: T2, Serine/threonine-protein kinase PAK 4; assay: Inhibition of PAK4 (unknown origin) at 1 uM
Target sequence in this assay (O96013 whole entry, looked up, the tested form may be a part): as the sequence (O96013 whole entry, the tested form may be a part) above

[11] = biological target: Mitogen-activated protein kinase kinase kinase kinase 5 (Homo sapiens) (UniProt Q9Y4K4); assay: Inhibition of KHS1 (unknown origin) at 1 uM
[12] = biological target: Mitogen-activated protein kinase kinase kinase kinase 4 (Homo sapiens) (UniProt O95819); assay: Inhibition of MAP4K4 (unknown origin) at 1 uM
[13] = biological target: Misshapen-like kinase 1 (Homo sapiens) (UniProt Q8N4C8); assay: Inhibition of MINK1 (unknown origin) at 1 uM
[14] = biological target: T1, Tyrosine-protein kinase JAK3 (Homo sapiens); assay: Inhibition of JAK3 (unknown origin) at 1 uM
[15] = Thermodynamic solubility of the compound; type: physicochemical; conditions: read-out: Therm_solubility
[16] = Antimigratory activity in human MCF10A cells harboring PIK3CA H1047R mutant assessed as reduced wound density at >10 uM after 20 hrs by wound healing assay; type: functional, MCF-10A; set-up: scale not given: the % may be the effect or the level left
Procedure, shortened: (§1)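 Monolayer of 40 000 cells per well, grown overnight, scratched with WoundMaker, washed twice with warm medium, then given medium with DMSO or compound (0.1, 1, 10, 50 μM). Relative wound density from phase-contrast time-lapse images, collected and quantified every 2 h on IncuCyte.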

[17] = biological target: T2, Serine/threonine-protein kinase PAK 4; assay: Inhibition of PAK4 (unknown origin)
Target sequence in this assay (O96013 whole entry, the tested form may be a part): as above

[18] = biological target: Serine/threonine-protein kinase PAK 2 (Homo sapiens, UniProt Q13177); assay: Inhibition of PAK2 (unknown origin)
[19] = Antimigratory activity in human MDA-MB-436 cells assessed as reduction in wound density at >10 uM after 1 to 24 hrs by wound healing assay; type: functional; set-up: scale not given: the % may be the effect or the level left; procedure, shortened: as §1
[20] = biological target: Serine/threonine-protein kinase PAK 3 (Homo sapiens, UniProt O75914); assay: Inhibition of PAK3 (unknown origin)
[21] = tested on: MCF-10A; assay: Antiinvasive activity against human MCF10A cells harboring PIK3CA H1047R mutant assessed as complete wound closure at 0.1 to 50 uM after 40 hrs by matrigel assay; type: functional, cell-based
[22] = Lipophilicity, log D of the compound at pH 7.4; type: physicochemical; conditions: buffer
[23] = biological target: T3, Serine/threonine-protein kinase PAK 5 (Homo sapiens, UniProt Q9P286); assay: Inhibition of PAK5 (unknown origin) at 0.1 uM
[24] = Plasma protein binding in human plasma; type: ADME, cell-free; conditions: read-out: PPB (converted)
[25] = tested on: MDA-MB-436; assay: Cytotoxicity against human MDA-MB-436 cells assessed as reduction in cell viability at 50 uM after 24 to 48 hrs by Celltiter-glo luminescence assay; type: functional, cell-based
Procedure, shortened: (§2)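 Cells sparsely plated in 96-well plates and allowed to adhere, then given DMSO or compound (0.1, 1, 10, 50 μM) for 24 and 48 h. Metabolically active cells quantified by CellTiter-Glo luminescence. MDA-MB-436 grown in DMEM/10% FBS; MCF10A PIK3CA (one endogenous H1047R allele) in DMEM/F12 with 5% horse serum, insulin, hydrocortisone.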

[26] = biological target: T2, Serine/threonine-protein kinase PAK 4; conditions: 0.1 uM
Target sequence in this assay (O96013 whole entry, looked up, the tested form may be a part): as the sequence (O96013 whole entry, the tested form may be a part) above

[27] = biological target: T3, Serine/threonine-protein kinase PAK 5; assay: Inhibition of PAK5 (unknown origin)
[28] = Kinetic solubility of the compound; type: physicochemical; conditions: read-out: Kinetic_solubility
[29] = tested on: MDA-MB-436; assay: Antiinvasive activity against human MDA-MB-436 cells assessed as reduction of wound density after 80 hrs by matrigel assay; type: functional, cell-based
[30] = Cytotoxicity against human MCF10A cells harboring PIK3CA H1047R mutant cells assessed as reduction in cell viability at 10 uM after 24 to 48 hrs by Celltiter-glo luminescence assay; type: functional, MCF-10A; procedure, shortened: as §2
[31] = tested on: MDA-MB-436; assay: Antiinvasive activity against human MDA-MB-436 cells assessed as complete wound closure at 0.1 to 50 uM after 80 hrs by matrigel assay; type: functional, cell-based
[32] = biological target: T4, Ephrin type-B receptor 1 (Homo sapiens, UniProt P54762); assay: Inhibition of EphB1 (unknown origin)
T4 sequence (P54762 whole entry): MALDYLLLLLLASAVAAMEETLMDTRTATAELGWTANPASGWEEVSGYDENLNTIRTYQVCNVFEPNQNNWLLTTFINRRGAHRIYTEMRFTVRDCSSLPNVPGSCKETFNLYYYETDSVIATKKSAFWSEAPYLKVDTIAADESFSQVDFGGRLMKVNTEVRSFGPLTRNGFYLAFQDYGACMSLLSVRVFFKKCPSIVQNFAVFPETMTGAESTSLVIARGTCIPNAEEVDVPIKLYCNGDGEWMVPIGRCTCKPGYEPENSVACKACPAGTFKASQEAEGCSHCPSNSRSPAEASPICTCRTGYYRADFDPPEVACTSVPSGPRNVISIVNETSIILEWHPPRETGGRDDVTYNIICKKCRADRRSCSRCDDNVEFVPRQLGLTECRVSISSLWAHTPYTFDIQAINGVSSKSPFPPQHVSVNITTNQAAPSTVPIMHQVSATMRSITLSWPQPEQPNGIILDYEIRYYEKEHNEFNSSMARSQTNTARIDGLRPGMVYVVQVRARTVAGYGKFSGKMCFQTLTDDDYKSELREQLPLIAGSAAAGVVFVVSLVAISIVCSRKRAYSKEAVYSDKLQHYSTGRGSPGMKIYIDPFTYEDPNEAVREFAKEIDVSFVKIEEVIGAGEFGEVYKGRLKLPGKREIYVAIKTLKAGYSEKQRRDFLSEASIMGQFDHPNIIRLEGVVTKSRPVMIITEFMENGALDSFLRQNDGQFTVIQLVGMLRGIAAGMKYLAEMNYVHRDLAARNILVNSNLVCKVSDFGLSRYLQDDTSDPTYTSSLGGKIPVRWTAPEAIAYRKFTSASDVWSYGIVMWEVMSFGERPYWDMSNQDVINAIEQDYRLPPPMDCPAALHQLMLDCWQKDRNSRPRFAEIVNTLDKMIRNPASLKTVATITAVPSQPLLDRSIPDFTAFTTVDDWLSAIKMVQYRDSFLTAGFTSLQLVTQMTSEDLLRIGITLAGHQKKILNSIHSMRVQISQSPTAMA

[33] = biological target: T5, Serine/threonine-protein kinase PAK 6 (Homo sapiens, UniProt Q9NQU5); assay: Inhibition of PAK6 (unknown origin)
[34] = Apparent permeability across apical to basolateral side in MDCK cells; type: ADME, cell-based, Canis lupus familiaris; conditions: dog
[35] = Cytotoxicity against human MDA-MB-436 cells assessed as reduction in cell viability at 10 uM after 24 to 48 hrs by Celltiter-glo luminescence assay; type: functional; procedure, shortened: as §2
[36] = Antiinvasive activity against human MDA-MB-436 cells assessed as reduction of wound density at 1 uM after 80 hrs by matrigel assay; type: functional; set-up: scale not given: the % may be the effect or the level left
[37] = Antiinvasive activity against human MCF10A cells harboring PIK3CA H1047R mutant assessed as reduction of wound density at 10 uM after 48 hrs by matrigel assay; type: functional, MCF-10A; set-up: scale not given: the % may be the effect or the level left
[38] = biological target: T5, Serine/threonine-protein kinase PAK 6; assay: Inhibition of PAK6 (unknown origin) at 0.1 uM
[39] = tested on: MCF-10A; assay: Cytotoxicity against human MCF10A cells harboring PIK3CA H1047R mutant cells assessed as reduction in cell viability at 50 uM after 24 to 48 hrs by Celltiter-glo luminescence assay; type: functional, cell-based; procedure, shortened: as §2

Misshapen-like kinase 1 (Homo sapiens), sequence (Q8N4C8 whole entry, looked up): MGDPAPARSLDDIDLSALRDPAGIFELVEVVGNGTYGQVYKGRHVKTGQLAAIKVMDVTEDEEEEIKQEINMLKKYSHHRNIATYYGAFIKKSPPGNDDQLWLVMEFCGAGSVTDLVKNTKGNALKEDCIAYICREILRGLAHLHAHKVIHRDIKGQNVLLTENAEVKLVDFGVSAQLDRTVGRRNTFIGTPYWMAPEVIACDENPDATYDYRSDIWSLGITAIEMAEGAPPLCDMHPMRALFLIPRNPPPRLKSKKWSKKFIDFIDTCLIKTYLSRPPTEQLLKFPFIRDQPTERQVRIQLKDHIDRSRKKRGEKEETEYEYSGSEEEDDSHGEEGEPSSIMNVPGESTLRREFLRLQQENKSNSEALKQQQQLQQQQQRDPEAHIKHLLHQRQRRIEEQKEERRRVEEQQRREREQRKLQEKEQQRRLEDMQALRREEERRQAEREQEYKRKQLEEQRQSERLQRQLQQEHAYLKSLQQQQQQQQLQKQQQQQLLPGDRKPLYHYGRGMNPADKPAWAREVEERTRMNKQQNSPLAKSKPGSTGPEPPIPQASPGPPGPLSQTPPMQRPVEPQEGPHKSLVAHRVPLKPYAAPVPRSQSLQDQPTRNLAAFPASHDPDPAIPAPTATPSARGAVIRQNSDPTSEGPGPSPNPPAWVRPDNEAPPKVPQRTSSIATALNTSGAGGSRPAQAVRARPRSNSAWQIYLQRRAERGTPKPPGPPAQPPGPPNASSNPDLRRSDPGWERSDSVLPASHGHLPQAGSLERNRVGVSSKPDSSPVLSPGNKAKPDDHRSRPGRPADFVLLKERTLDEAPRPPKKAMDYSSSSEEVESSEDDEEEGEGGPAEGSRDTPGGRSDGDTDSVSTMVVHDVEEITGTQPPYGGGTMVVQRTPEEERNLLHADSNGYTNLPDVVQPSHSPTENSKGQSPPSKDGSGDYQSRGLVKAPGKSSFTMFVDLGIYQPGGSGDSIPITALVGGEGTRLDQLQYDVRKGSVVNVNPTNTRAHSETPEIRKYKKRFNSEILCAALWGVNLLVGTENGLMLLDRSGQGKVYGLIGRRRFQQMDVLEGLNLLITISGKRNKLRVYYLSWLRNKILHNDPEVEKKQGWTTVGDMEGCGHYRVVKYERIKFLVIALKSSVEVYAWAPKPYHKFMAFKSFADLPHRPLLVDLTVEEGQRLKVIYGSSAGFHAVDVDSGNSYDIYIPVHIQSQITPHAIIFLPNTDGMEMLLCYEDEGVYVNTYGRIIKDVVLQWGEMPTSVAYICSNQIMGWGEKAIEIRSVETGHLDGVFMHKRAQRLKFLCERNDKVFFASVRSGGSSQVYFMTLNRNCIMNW
Serine/threonine-protein kinase PAK 1, sequence (Q13153 whole entry, the tested form may be a part): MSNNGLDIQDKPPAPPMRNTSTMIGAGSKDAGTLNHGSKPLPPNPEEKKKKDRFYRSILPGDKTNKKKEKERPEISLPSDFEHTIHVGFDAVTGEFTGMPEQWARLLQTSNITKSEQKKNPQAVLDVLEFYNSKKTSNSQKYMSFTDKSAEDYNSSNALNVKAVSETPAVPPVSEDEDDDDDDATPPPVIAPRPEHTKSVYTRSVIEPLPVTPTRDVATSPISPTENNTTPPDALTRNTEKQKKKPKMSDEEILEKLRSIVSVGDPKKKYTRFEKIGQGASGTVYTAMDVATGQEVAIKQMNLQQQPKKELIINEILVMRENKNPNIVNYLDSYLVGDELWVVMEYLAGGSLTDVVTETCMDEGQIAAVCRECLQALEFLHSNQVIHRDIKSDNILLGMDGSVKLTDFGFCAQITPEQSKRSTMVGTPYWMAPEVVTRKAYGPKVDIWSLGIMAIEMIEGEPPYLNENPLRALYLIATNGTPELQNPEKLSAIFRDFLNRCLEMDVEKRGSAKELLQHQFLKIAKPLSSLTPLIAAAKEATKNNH
Mitogen-activated protein kinase kinase kinase 14 (Homo sapiens), sequence (Q99558 whole entry, looked up): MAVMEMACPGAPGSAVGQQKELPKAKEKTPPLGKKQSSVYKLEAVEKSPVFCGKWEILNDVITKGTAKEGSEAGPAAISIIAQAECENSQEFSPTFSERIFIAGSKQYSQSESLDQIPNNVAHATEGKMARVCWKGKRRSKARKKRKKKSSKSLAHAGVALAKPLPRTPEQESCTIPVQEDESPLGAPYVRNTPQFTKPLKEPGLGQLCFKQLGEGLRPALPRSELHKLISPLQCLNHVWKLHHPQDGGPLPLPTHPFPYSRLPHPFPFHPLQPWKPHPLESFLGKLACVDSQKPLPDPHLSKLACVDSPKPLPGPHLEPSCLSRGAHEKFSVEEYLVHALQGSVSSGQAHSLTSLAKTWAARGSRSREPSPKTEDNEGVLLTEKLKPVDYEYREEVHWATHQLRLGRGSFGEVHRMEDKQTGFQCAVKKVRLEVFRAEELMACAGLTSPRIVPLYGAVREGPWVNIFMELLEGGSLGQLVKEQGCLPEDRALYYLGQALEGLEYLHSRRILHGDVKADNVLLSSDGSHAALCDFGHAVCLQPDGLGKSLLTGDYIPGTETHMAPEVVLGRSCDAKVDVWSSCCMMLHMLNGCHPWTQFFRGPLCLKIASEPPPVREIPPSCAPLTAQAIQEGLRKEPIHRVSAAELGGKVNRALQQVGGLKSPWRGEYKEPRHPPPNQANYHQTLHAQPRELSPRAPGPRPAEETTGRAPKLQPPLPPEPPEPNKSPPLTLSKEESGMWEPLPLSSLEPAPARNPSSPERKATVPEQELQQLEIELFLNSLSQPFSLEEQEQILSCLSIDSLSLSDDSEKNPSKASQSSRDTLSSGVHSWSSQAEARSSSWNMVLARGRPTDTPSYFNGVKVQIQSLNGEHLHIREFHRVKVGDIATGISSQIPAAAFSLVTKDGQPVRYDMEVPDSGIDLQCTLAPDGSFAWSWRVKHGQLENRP
Mitogen-activated protein kinase kinase kinase kinase 4 (Homo sapiens), sequence (O95819 2-1239 limits assumed): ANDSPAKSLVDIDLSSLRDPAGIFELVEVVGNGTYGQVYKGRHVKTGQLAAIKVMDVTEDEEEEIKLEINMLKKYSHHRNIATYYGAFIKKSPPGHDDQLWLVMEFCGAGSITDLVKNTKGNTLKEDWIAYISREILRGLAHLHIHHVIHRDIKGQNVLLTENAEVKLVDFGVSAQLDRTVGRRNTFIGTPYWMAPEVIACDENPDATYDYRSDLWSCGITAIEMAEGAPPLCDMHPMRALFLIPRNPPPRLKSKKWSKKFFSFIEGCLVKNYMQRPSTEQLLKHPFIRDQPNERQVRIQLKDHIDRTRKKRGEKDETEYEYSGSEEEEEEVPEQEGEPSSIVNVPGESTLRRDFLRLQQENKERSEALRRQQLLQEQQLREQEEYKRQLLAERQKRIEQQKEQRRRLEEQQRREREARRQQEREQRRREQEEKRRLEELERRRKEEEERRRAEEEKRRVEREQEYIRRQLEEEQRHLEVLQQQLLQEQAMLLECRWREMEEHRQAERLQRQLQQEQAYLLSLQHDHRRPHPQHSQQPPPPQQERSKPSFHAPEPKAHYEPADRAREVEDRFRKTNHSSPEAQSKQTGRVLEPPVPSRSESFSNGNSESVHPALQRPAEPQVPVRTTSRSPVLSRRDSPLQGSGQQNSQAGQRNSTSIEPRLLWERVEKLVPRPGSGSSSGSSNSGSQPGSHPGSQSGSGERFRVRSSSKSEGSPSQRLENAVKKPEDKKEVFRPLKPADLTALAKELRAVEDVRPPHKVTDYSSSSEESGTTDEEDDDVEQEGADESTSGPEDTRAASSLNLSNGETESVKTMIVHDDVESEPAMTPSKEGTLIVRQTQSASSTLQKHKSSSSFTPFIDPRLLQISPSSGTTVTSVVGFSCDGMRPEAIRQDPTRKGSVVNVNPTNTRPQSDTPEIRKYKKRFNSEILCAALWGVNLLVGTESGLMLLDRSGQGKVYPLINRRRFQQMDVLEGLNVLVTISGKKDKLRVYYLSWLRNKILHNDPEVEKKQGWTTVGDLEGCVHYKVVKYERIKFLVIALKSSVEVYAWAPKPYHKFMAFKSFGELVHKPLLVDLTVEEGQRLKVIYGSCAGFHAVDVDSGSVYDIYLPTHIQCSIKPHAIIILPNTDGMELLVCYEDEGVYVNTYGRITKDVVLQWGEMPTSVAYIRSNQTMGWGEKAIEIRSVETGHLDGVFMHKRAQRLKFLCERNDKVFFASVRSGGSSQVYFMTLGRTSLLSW

- inhibition [1]: 31%
- Ki [2]: > 4500 nM
- Ki [3]: 140 nM
- inhibition [4]: 97%
- inhibition [5]: 88%
- inhibition [6]: 32%
- inhibition [7]: 84%
- inhibition [8]: 40%
Compound: COCCNc1nc2ccc(C#CC(C)(C)O)cc2n1-c1ccnc(N)n1

- inhibition [9]: 68%
- Ki [2]: 15300 nM
- inhibition [10]: 34%
- Ki [3]: 500 nM
- inhibition [11]: 81%
- inhibition [12]: 31%
- inhibition [13]: 27%
- inhibition [14]: 2%
Compound: Cc1nc2ccc(C#CC(C)(C)O)cc2n1-c1ncnc(N)n1

- solubility thermodynamic [15]: 6.3 µM (≈ 2.56 µg/mL)
- IC50 [17]: 7.5 nM
- IC50 [18]: 970 nM
- IC50 [20]: > 10000 nM
- logD [22]: 3.6
- inhibition [23]: > 60%
- inhibition [9]: 46%
- fraction unbound [24]: 0.04
- inhibition [10]: 100%
- inhibition [26]: > 60%
- IC50 [27]: 126 nM
- inhibition [11]: 14%
- solubility kinetic [28]: 30 µM (≈ 12.2 µg/mL)
- inhibition [12]: -4%
- IC50 [32]: > 10000 nM
- IC50 [33]: 36 nM
- Papp A→B [34]: 22.2 ×10⁻⁶ cm/s
- inhibition [13]: 5%
- inhibition [38]: > 60%
- inhibition [14]: -1%
Compound: COCCNc1nc2ccc(C#CC3(O)CCCCC3)cc2n1-c1ccnc(N)n1
- Activity [16]: 50%
- Activity [19]: 50%
- Activity [21]: Active
- Activity [25]: Active
- Activity [29]: Dose-dependent effect
- Activity [30]: 50%
- Activity [31]: inactive
- Activity [35]: 50%
- Activity [36]: 50%
- Activity [37]: 50%
- Activity [39]: Active

- Ki [2]: > 4500 nM
- Ki [3]: 32 nM
Compound: Cc1cc([C@](C)(O)C#Cc2ccc3nc(C)n(-c4ncnc(N)n4)c3c2)no1

- Ki [2]: > 4500 nM
- Ki [3]: 60 nM
Compound: CCNc1nc2ccc(C#CC(C)(C)O)cc2n1-c1ncnc(N)n1

- Ki [2]: > 4500 nM
- Ki [3]: 600 nM
Compound: Cc1nc2ccc(C#C[C@@](C)(O)c3nccs3)cc2n1-c1ncnc(N)n1

- Ki [2]: > 4500 nM
- Ki [3]: 1300 nM
Compound: CC(C)(O)C#Cc1ccc2cnn(-c3cc(N)ncn3)c2c1

- inhibition [9]: 56%
- inhibition [10]: 91%
- Ki [3]: 68 nM
- inhibition [11]: 44%
- inhibition [12]: 4%
- inhibition [13]: 6%
- inhibition [14]: -2%
Compound: Cc1nc2ccc(C#CC3(O)CCCCC3)cc2n1-c1ncnc(N)n1
